Reference: ChEMBL document CHEMBL2375255, “New quinazoline derivatives for telomeric G-quadruplex DNA: effects of an added phenyl group on quadruplex binding ability” (Eur J Med Chem, 2013)
Active and inactive are the calls of the source. The rule behind the calls is not given here.

Key:
Homo sapiens [1] = organism: Homo sapiens; test: Binding affinity to human telomeric G-quadruplex 5'-d(GGG[TTAGGG]3)-3' DNA assessed as change in melting temperature at 25 uM measured at 265 nM wavelength by circular dichroism spectroscopic analysis
In short: (§1)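 HTG21 in 10 mM Tris-HCl, pH 7.4, 60 mM KCl. CD melting profiles were read at 265 nm and at 290 nm, and ΔTm was determined from them.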

Homo sapiens [2] = organism: Homo sapiens; test: Binding affinity to human telomeric G-quadruplex 5'-d(GGG[TTAGGG]3)-3' DNA assessed as induction of conformation conversion from antiparallel to parallel type at 25 uM after 5 mins by circular dichroism spectroscopic analysis
Homo sapiens [3] = organism: Homo sapiens; test: Binding affinity to human telomeric G-quadruplex 5'-d(GGG[TTAGGG]3)-3' DNA assessed as change in melting temperature at 25 uM measured at 290 nM wavelength by circular dichroism spectroscopic analysis; in short: as §1
[4] = Binding affinity to human biotinylated telomeric G-quadruplex 5'-d(GGG[TTAGGG]3)-3' DNA by surface plasmon resonance analysis
In short: (§2)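 SPR with a Neutravidin-coated sensor chip. Biotinylated duplex DNA and biotinylated HTG21 were folded in running buffer (50 mM Tris-HCl, 100 mM KCl, pH 7.4, 0.005% Tween20) and immobilized. A range of ligand concentrations was injected simultaneously over G-quadruplex, duplex and blank reference channels. Binding plots from sensorgrams gave equilibrium constants (KD).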

[5] = Binding affinity to biotinylated duplex DNA (unknown origin) by surface plasmon resonance analysis; in short: as §2
[6] = biological target: Telomerase reverse transcriptase (Homo sapiens, UniProt O14746); test: Inhibition of telomerase in human HL60 cell extract by TRAP-LIG assay; design: species or system HL-60
In short: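 TRAP-LIG: compounds added to telomerase reaction mix containing HL60 cell extract. Ligand removed after enzyme incubation, before amplification. Purified extended products PCR-amplified for 35 cycles (94 °C 30 s, 61 °C 1 min, 72 °C 1 min). IC50 determined.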

[7] = Binding affinity to biotinylated duplex DNA (unknown origin) up to by surface plasmon resonance analysis; in short: as §2
HL-60 [8] = test: Binding affinity to G-quadruplex DNA in human HL60 cells assessed as telomere shortening at 1 uM after 12 days by restriction fragment length assay; assay type: cell-based
In short: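 HL60 cells exposed to ligand for 12 days. Genomic DNA digested with Hinf1/Rsa1, run on 0.8% agarose gel and transferred to nylon membrane. DNA fixed by baking at 120 °C for 20 min. Membrane hybridized with DIG-labelled telomeric-repeat probe, then detected with anti-DIG-alkaline phosphatase.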

HL-60 [9] = test: Induction of senescence in human HL60 cells assessed as increase in proportion of enlarged and flattened cells at 1 uM after 12 days by senescence-associated beta-galactosidase activity based optical microscopic analysis; assay type: functional, cell-based
In short: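 HL60 cells treated continuously for 12 days; 0.1% DMSO as control. Cells fixed 15 min at room temperature in 2% formaldehyde/0.2% glutaraldehyde, then washed with PBS. Stained overnight at 37 °C with 1 mg/mL X-gal solution. Enlarged, flattened, stained cells viewed by optical microscopy.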

HL-60 [10] = test: Cytotoxicity against human HL60 cells treated every 3 days up to 12 days; assay type: functional, cell-based
HL-60 [11] = test: Cytotoxicity against human HL60 cells at 0.5 to 1 uM treated every 3 days up to 12 days relative to control; assay type: functional, cell-based
HL-60 [12] = test: Cytotoxicity against human HL60 cells after 48 hrs by MTT assay; assay type: functional, cell-based; details: HL-60, 48 h
In short: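 HL60 cells seeded at 1.0 × 10³ per well and exposed to a range of concentrations for 48 h at 37 °C, 5% CO₂. MTT (5 mg/mL) added for 4 h. Formazan dissolved in DMSO and OD read at 570 nm. Each dose tested in triplicate; IC50 derived from mean OD versus concentration curves.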

HL-60 [13] = test: Binding affinity to G-quadruplex DNA in human HL60 cells assessed as telomere shortening at 0.01 to 1 uM after 12 days by restriction fragment length assay
Homo sapiens [14] = organism: Homo sapiens; test: Binding affinity to human biotinylated telomeric G-quadruplex 5'-d(GGG[TTAGGG]3)-3' DNA up to 20 uM by surface plasmon resonance analysis; in short: as §2

Telomerase reverse transcriptase, sequence (O14746 whole entry): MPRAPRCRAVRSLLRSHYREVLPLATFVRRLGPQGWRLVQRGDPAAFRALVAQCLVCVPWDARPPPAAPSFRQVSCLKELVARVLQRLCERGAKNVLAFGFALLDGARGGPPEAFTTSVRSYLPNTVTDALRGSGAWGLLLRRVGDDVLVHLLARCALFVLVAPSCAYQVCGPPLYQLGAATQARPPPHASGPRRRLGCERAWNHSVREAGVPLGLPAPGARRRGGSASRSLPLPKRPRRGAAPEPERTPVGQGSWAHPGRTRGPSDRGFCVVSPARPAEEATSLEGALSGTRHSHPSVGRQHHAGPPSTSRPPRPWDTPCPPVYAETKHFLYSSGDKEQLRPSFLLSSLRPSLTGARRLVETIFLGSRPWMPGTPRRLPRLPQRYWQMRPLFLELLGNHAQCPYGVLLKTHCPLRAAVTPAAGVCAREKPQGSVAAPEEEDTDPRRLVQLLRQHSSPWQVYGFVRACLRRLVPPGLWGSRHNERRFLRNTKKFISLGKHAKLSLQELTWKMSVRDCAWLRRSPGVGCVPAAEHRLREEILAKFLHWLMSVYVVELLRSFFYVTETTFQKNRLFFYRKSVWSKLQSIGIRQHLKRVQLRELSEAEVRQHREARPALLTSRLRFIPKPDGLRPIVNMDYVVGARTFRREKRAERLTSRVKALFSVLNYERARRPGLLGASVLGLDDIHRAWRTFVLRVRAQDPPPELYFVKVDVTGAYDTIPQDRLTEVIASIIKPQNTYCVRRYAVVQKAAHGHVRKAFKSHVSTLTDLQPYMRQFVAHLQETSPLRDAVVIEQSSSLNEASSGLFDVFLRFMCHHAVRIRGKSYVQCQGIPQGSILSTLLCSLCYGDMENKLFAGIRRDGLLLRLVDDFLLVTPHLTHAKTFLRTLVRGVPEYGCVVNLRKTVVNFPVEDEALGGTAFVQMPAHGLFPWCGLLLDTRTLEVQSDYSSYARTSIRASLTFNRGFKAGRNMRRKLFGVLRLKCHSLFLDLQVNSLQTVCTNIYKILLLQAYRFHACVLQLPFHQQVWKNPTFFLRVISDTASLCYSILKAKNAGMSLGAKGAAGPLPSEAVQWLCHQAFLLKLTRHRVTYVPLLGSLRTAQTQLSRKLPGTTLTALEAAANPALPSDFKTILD

Structure (SMILES)	ΔTm (Homo sapiens [1]) [°C]	Activity (Homo sapiens [2])	ΔTm (Homo sapiens [3]) [°C]	Kd [4] [µM]	further results
CN(C)CCCNc1nc(-c2ccccc2NC(=O)CCN2CCCC2)nc2ccccc12	8.7	Active	3.6		
CN(C)CCCNc1nc(-c2ccccc2NC(=O)c2ccc(NC(=O)CCN3CCN(C)CC3)cc2)nc2ccccc12	21.7	Active	8.2	1.48	Kd [5]: 13.2 µM
CCN(CC)CCC(=O)Nc1ccc(C(=O)Nc2ccccc2-c2nc(NCCCN(C)C)c3ccccc3n2)cc1	19.6	Active	5.4	1.61	Kd [5]: 22 µM
CN(C)CCCNCCC(=O)Nc1ccc(C(=O)Nc2ccccc2-c2nc(NCCCN(C)C)c3ccccc3n2)cc1	> 28	Active		1.11	IC50 [6]: 30.9 µM; Activity [7]: inactive
CN(C)CCCNc1nc(-c2ccccc2NC(=O)CCN2CCOCC2)nc2ccccc12	4.3	inactive	0.9		
CN(C)CCCNc1nc(-c2ccccc2NC(=O)c2ccc(NC(=O)CCN3CCOCC3)cc2)nc2ccccc12	15.3	Active	8.2		
CCN(CC)CCC(=O)Nc1ccccc1-c1nc(NCCCN(C)C)c2ccccc2n1	8.2	Active	2.5		
CN(C)CCCNc1nc(-c2ccccc2NC(=O)c2ccc(NC(=O)CCN3CCCC3)cc2)nc2ccccc12	18.7	Active	4.6		
CN(C)CCCNCCC(=O)Nc1ccc(C(=O)Nc2cc(Cl)ccc2-c2nc(NCCCN(C)C)c3ccccc3n2)cc1	> 28	Active	14.8	0.379	Activity (HL-60 [8]): Active; Activity (HL-60 [9]): Active; Activity (HL-60 [10]): Dose-dependent effect; Activity (HL-60 [11]): Active; IC50 (HL-60 [12]): 1.7 µM; IC50 [6]: 2.3 µM; Activity [7]: inactive; Activity (HL-60 [13]): Active
CN(C)CCCNc1nc(-c2ccccc2NC(=O)CCN2CCN(C)CC2)nc2ccccc12	8	Active	2.1		Activity (Homo sapiens [14]): inactive
CN(C)CCCNc1nc(-c2ccc(Cl)cc2NC(=O)c2ccc(NC(=O)CCN3CCN(C)CC3)cc2)nc2ccccc12	> 28	Active	3.4	0.276	Activity [7]: inactive
CN(C)CCCNc1nc(-c2ccccc2NC(=O)CN2CCCC2)nc2ccccc12	7.3	Active	2.6		
CCN(CC)CCC(=O)Nc1ccc(C(=O)Nc2cc(Cl)ccc2-c2nc(NCCCN(C)C)c3ccccc3n2)cc1	21.9	Active	2.8	0.302	Activity [7]: inactive
CN(C)CCCNc1nc(-c2ccccc2NC(=O)CN2CCN(C)CC2)nc2ccccc12	3.1	inactive	0.6		Activity (Homo sapiens [14]): inactive
CN(C)CCCNc1nc(-c2ccccc2NC(=O)c2ccc(NC(=O)CN3CCN(C)CC3)cc2)nc2ccccc12	21.8	Active	7.4	2.75	Kd [5]: 39.7 µM
CN(C)CCCNc1nc(-c2ccc(Cl)cc2NC(=O)c2ccc(NC(=O)CCN3CCOCC3)cc2)nc2ccccc12	21.6	Active	4.7	3.06	Activity [7]: inactive
CN(C)CCCNCCC(=O)Nc1ccccc1-c1nc(NCCCN(C)C)c2ccccc2n1	12.4	Active	6.2	3.36	IC50 [6]: > 50 µM; Kd [5]: 7.9 µM
CN(C)CCCNc1nc(-c2ccccc2NC(=O)c2ccc(NC(=O)CN3CCCC3)cc2)nc2ccccc12	21.4	Active	11.7		
CN(C)CCCNc1nc(-c2ccccc2NC(=O)CN2CCOCC2)nc2ccccc12	0.5	inactive	0		
CN(C)CCCNc1nc(-c2ccc(Cl)cc2NC(=O)CCN2CCN(C)CC2)nc2ccccc12	14.4	Active	4.4		
CN(C)CCCNc1c2ccccc2nc2c1[nH]c1ccccc12	11.2	inactive	8	28	Kd [5]: 5.02 µM
CN(C)CCCNc1nc(-c2ccc(Cl)cc2NC(=O)c2ccc(NC(=O)CCN3CCCC3)cc2)nc2ccccc12	> 28	Active	5.7	0.227	Activity [7]: inactive
CCN(CC)CC(=O)Nc1ccc(C(=O)Nc2ccccc2-c2nc(NCCCN(C)C)c3ccccc3n2)cc1	21.6	Active	11.6	8.34	Kd [5]: 11.9 µM
CN(C)CCCNc1nc(-c2ccccc2NC(=O)c2ccc(NC(=O)CN3CCOCC3)cc2)nc2ccccc12	11.9	Active	4.7		
CCN(CC)CC(=O)Nc1ccccc1-c1nc(NCCCN(C)C)c2ccccc2n1	2.1	Active	0.7		
